Results: ChEMBL document CHEMBL4823313 (Bioorg Med Chem, 2021)

How the values were obtained:
[1] = test system: SARS-CoV-2; assay: (§1) Antiviral activity against SARS-CoV-2 nCoV-2019BetaCoV/Wuhan/WIV04/ infected in African green monkey Vero E6 cells assessed as inhibition of viral replication at 5 uM when host cells were pretreated for 1 hr followed by viral infection then followed by removal of infected supernatant and subsequent culture addition with fresh compounds and measured after 24 hrs by qRT-PCR method relative to control; assay type: functional; settings: Severe acute respiratory syndrome coronavirus 2, nCoV-2019BetaCoV/Wuhan/WIV04/, Vero C1008, time 25 hrs
[2] = AUClast in CD-1 mouse at 25 mg/kg, iv by LC-MS/MS analysis; assay type: ADME, organism-based; set-up: route intravenous, time 0 - last, dose 25 mg/kg; settings: in vivo
Summary of the method: (§2)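 Mice were fasted 12 h. Dosing was 50 mg/Kg orally or 25 mg/Kg intravenously, in DMSO-ethanol-PEG300-saline (5/5/40/50, v/v/v/v). Blood was drawn from the femoral vein into heparinized tubes at several post-dose times, and analytes were measured by LC-MS/MS.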

[3] = Half life in CD-1 mouse at 25 mg/kg, iv by LC-MS/MS analysis; assay type: ADME, organism-based; settings: in vivo; for half-life: CD-1, mouse; summary of the method: as §2
[4] = Half life in CD-1 mouse at 50 mg/kg, po by LC-MS/MS analysis; assay type: ADME, organism-based; settings: in vivo; summary of the method: as §2
[5] = AUClast in CD-1 mouse at 50 mg/kg, po by LC-MS/MS analysis; assay type: ADME, organism-based; set-up: route oral, time 0 - last, dose 50 mg/kg; settings: in vivo; summary of the method: as §2
[6] = Stability of compound in stimulated intestinal fluid assessed as parent compound remaining measured after 4 hrs by HPLC analysis; assay type: ADME; settings: simulated intestinal fluid, read-out: Stabilty
Summary of the method: (§3)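 Compound solution was diluted into artificial gastric or intestinal juice and incubated at 37 °C. Samples were taken at 0, 1, 2, 3, 4, 6 and 24 h and quenched with ice-cold acetonitrile. After centrifugation, supernatants were analysed by HPLC.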

[7] = Observed volume of distribution at steady state in CD-1 mouse at 25 mg/kg, iv by LC-MS/MS analysis; assay type: ADME, organism-based; settings: in vivo; for Vd: CD-1, mouse, read-out: Vdss; summary of the method: as §2
[8] = Cmax in CD-1 mouse at 50 mg/kg, po by LC-MS/MS analysis; assay type: ADME, organism-based; set-up: route oral, dose 50 mg/kg; settings: in vivo; summary of the method: as §2
[9] = Observed MRT infinity in CD-1 mouse at 50 mg/kg, po by LC-MS/MS analysis; assay type: ADME, organism-based; settings: in vivo; summary of the method: as §2
[10] = Stability of compound in stimulated gastric fluid incubated for 24 hrs by HPLC analysis; assay type: ADME; settings: simulated gi fluid; summary of the method: as §3
[11] = Oral bioavailability in CD-1 mouse at 50 mg/kg by LC-MS/MS analysis; assay type: ADME, organism-based; settings: in vivo; summary of the method: as §2
[12] = test system: SARS-CoV-2; assay: as §1, with “replication” for “replication at 5 uM”, “method” for “method relative to control”; assay type: functional, organism-based; settings: Severe acute respiratory syndrome coronavirus 2, nCoV-2019BetaCoV/Wuhan/WIV04/, Vero C1008
[13] = Observed MRT infinity in CD-1 mouse at 25 mg/kg, iv by LC-MS/MS analysis; assay type: ADME, organism-based; settings: in vivo; for MRT inf: CD-1, mouse; summary of the method: as §2
[14] = Tmax in CD-1 mouse at 50 mg/kg, po by LC-MS/MS analysis; assay type: ADME, organism-based; settings: in vivo; summary of the method: as §2
[15] = test system: SARS-CoV-2; assay: as §1, with “10” for “5”; assay type: functional; settings: Severe acute respiratory syndrome coronavirus 2, nCoV-2019BetaCoV/Wuhan/WIV04/, Vero C1008, time 25 hrs
[16] = Acute toxicity in ICR mouse assessed as effect on body weight at 100 to 1000 mg/kg, po via gavage and measured after 7 days; assay type: organism-based; settings: in vivo, 168 h, dose 100-1000 mg/kg, time 7 day
Summary of the method: (§4)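 Male ICR mice (28–36 g), 3 per group, were fasted 16 h. Each got one oral gavage dose of 50, 100, 200, 500 or 1000 mg/kg in 5% DMSO, 5% Solution Hs15 and 90% saline. Clinical signs, body weight and food consumption were followed for 7 days, and animals were sacrificed on day 8.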

[17] = Acute toxicity in ICR mouse assessed as effect on organ weight at 100 to 1000 mg/kg, po via gavage and measured after 7 days; assay type: organism-based; settings: in vivo, 168 h, dose 100-1000 mg/kg, time 7 day
[18] = Acute toxicity in po dosed ICR mouse assessed as maximum tolerated dose measured after 7 days; assay type: organism-based; settings: in vivo, time 7 day; summary of the method: as §4
[19] = test system: Vero C1008; assay: Cytotoxicity against African green monkey Vero E6 cells by CCK8 assay; assay type: cell-based; settings: chlorocebus sabaeus
Summary of the method: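 Vero E6 cell viability was read by CCK-8 colorimetric assay.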

CO[C@@H]1[C@H](O)[C@@H](CO)O[C@@]1(C#N)c1ccc2c(N)ncnn12
inhibition at 5 µM [1]: < 10%

Nc1ncnn2c([C@@H]3O[C@H](CO)[C@@H](O)C3(F)F)ccc12
inhibition at 5 µM [1]: < 10%

N#C[C@@]1(c2ccc3c(O)ncnn23)O[C@H](CO)[C@@H](O)[C@H]1O
inhibition at 5 µM [1]: < 10%

Nc1ncnn2c([C@]3(CO)O[C@H](CO)[C@@H](O)[C@H]3O)ccc12
inhibition at 5 µM [1]: < 10%

Br.CC(C)C(=O)OC[C@H]1O[C@@](C#N)(c2ccc3c(N)ncnn23)[C@H](OC(=O)C(C)C)[C@@H]1OC(=O)C(C)C
AUC(0-t) [2]: 3600 ng·h/mL | half-life [3]: 2.48 h | half-life [4]: 2.71 h | AUC(0-t) [5]: 7110 ng·h/mL

N#Cc1cc([C@]2(C#N)O[C@H](CO)[C@@H](O)[C@H]2O)n2ncnc(N)c12
inhibition at 5 µM [1]: < 10%

N#C/C=C/[C@@]1(c2ccc3c(N)ncnn23)O[C@H](CO)[C@@H](O)[C@H]1O
inhibition at 5 µM [1]: < 10%

CC(C)[C@H](N)C(=O)O[C@H]1[C@@H](O)[C@](C#N)(c2ccc3c(N)ncnn23)O[C@@H]1CO.Cl.Cl
remaining at 4 h [6]: 34% | Vdss ([7]; mouse, 25 mg/kg): 3.86 L/kg | inhibition at 5 µM [1]: 99% | Cmax [8]: 1510 ng/mL | AUC(0-t) [2]: 5420 ng·h/mL | MRT inf [9]: 2.76 h | Stabilty [10]: Stable | t1/2 ([3]; mouse, 25 mg/kg): 0.61 h | F [11]: 27.5% | EC50 [12]: 110 nM | half-life [4]: 1.72 h | AUC(0-t) [5]: 2980 ng·h/mL | MRT ([13]; mouse, 25 mg/kg): 0.78 h | Tmax [14]: 0.83 h

CCC(CC)COC(=O)[C@H](C)N[P@](=O)(OC[C@H]1O[C@@](C#N)(c2cc(F)c3c(N)ncnn23)[C@H](O)[C@@H]1O)Oc1ccccc1
inhibition at 10 µM [15]: 82%

CC(C)C(=O)O[C@H]1[C@@H](O)[C@](C#N)(c2ccc3c(N)ncnn23)O[C@@H]1CO
remaining at 4 h [6]: 100% | Vd [7]: 2.59 L/kg | inhibition at 5 µM [1]: 99% | Cmax [8]: 7880 ng/mL | AUC(0-t) [2]: 10200 ng·h/mL | MRT inf [9]: 1.82 h | Stabilty [10]: Stable | half-life [3]: 0.83 h | F [11]: 71.6% | EC50 [12]: 250 nM | half-life [4]: 1.11 h | AUC(0-t) [5]: 14600 ng·h/mL | MRT inf [13]: 1.07 h | Tmax [14]: 0.33 h

N#C[C@@]1(c2cc(F)c3c(N)ncnn23)O[C@H](CO)[C@@H](O)[C@H]1O
inhibition at 5 µM [1]: 80% | inhibition at 10 µM [15]: 97% | EC50 [12]: 3300 nM

C=C(C)[C@@]1(c2ccc3c(N)ncnn23)O[C@H](CO)[C@@H](O)[C@H]1O
inhibition at 5 µM [1]: < 10%

Nc1ncnn2c([C@@H]3O[C@H](CO)[C@@H](O)[C@H]3F)ccc12
inhibition at 5 µM [1]: < 10%

N#C[C@@]1(c2cc(I)c3c(N)ncnn23)O[C@H](CO)[C@@H](O)[C@H]1O
inhibition at 5 µM [1]: < 10%

N#C[C@@]1(c2cc(Cl)c3c(N)ncnn23)O[C@H](CO)[C@@H](O)[C@H]1O
inhibition at 5 µM [1]: < 10%

CC(C)C(=O)OC[C@H]1O[C@@](C#N)(c2ccc3c(N)ncnn23)[C@H](O)[C@@H]1O [OBELDESIVIR]
remaining at 4 h [6]: 2% | Vd [7]: 4.17 L/kg | inhibition at 5 µM [1]: 99% | Activity [16]: Non-Toxic | Cmax [8]: 6680 ng/mL | AUC(0-t) [2]: 7980 ng·h/mL | MRT inf [9]: 2.16 h | Stabilty [10]: Stable | half-life [3]: 4.77 h | F [11]: 86.6% | Activity [17]: Non-Toxic | EC50 [12]: 230 nM | half-life [4]: 2.46 h | MTD at 168 h [18]: 1000 mg/kg | AUC(0-t) [5]: 13800 ng·h/mL | MRT inf [13]: 1.33 h | Tmax [14]: 0.42 h

CCCCCOC(=O)Nc1ncnn2c([C@]3(C#N)O[C@H](CO)[C@@H](O)[C@H]3O)ccc12
inhibition at 10 µM [15]: 65%

Nc1ncnn2c([C@@H]3O[C@H](CO)[C@@H](O)[C@H]3O)ccc12
Activity [19]: Toxic

CC(C)[C@H](N)C(=O)OC[C@H]1O[C@@](C#N)(c2ccc3c(N)ncnn23)[C@H](O)[C@@H]1O
remaining at 4 h [6]: 9% | Stabilty [10]: Stable

CC(C)C(=O)OC[C@H]1O[C@@](C#N)(c2ccc3c(N)ncnn23)[C@H](O)[C@@H]1OC(=O)C(C)C
inhibition at 5 µM [1]: 99%

N#C[C@@]1(c2ccc3c(N)ncnn23)O[C@H](CO)[C@@H](O)[C@H]1O [GS-441524]
inhibition at 5 µM [1]: 99% | EC50 [12]: 480 nM

OC[C@H]1O[C@@H](c2ccc3c(NO)ncnn23)[C@H](O)[C@@H]1O
inhibition at 5 µM [1]: < 10%

CC(=O)[C@@]1(c2ccc3c(N)ncnn23)O[C@H](CO)[C@@H](O)[C@H]1O
inhibition at 5 µM [1]: < 10%

CCC(CC)COC(=O)[C@H](C)N[P@](=O)(OC[C@H]1O[C@@](C#N)(c2ccc3c(N)ncnn23)[C@H](O)[C@@H]1O)Oc1ccccc1
inhibition at 5 µM [1]: 65% | EC50 [12]: 2000 nM

CC(C)C(=O)O[C@H]1[C@@H](OC(=O)C(C)C)[C@](C#N)(c2ccc3c(N)ncnn23)O[C@@H]1CO
inhibition at 5 µM [1]: 99%

NC(=O)[C@@]1(c2ccc3c(N)ncnn23)O[C@H](CO)[C@@H](O)[C@H]1O
inhibition at 5 µM [1]: < 10%
